These results are taken from PubChem BioAssay.

A short description of test [1]: Her2 expression decrease, cell viability multiplex – SKBR3 breast tumor cells, AlphaScreen, ATP viability, primary screen (AID 461;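 active = Her2 level under about 52% in both replicate screens, with viability over 70% of control, limit read from the data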;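 for Her2 level: lower value means less Her2 protein in the cells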;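 for viability: percent of carrier control wells set as 100% viability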). Conditions: SKBR3 Her2 protein level, 18-24 h, measured here: SKBR3 viability, ATP luminescence, at 10 µM.
Test [2] has as its target Receptor tyrosine-protein kinase erbB-2 (Homo sapiens) (UniProt P04626). The test is described as above. The settings on record: 18-24 h, at 10 µM, stronger effect = lower value.
Test [3] can be described thus: reduced viability of SK-BR-3 breast cancer cells – cell-based, 24 h, human, pilot screen (AID 572;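 active = viability at or below 10% of carrier control in both of two separate runs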;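 note: compound exposure lasted between 18 and 24 h rather than exactly 24 h; 100% = carrier-treated control wells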). The settings on record: SK-BR-3 viability, CellTiter-Glo luminescence, at 10 µM, stronger effect = lower value.
The nature of test [4]: HUVEC growth inhibition – cell-based, human, primary screen (AID 575;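 active = viability at or below 30% in both replicate assays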;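 note: 100% = median of untreated cell wells with 0.1% DMSO on each plate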). The settings on record: HUVEC proliferation, CellTiter-Glo luminescence, 72 h; at 10 µM; stronger effect = lower value. In short, it runs like this: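 Test system: HUVEC primary cells. Quantity: 1250 endothelial cells in each well. Dosing: single-point 10 µM, DMSO 0.1% final. Incubation: 72 h treatment at 37 °C. Measured by: CTG luminescence. Control set: DMSO cell controls and MePR drug controls. Plate: collagen-coated 384-well format.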

A short description of test [5]: H69AR cell proliferation blockers – human, duplicate replicates, primary screen (AID 580;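 active = viability at or under a set limit in both replicates, limit being median viability minus 3 SD, cut at about 48% in these data, passing the limit was not always enough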;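 note: 100% = mean luminescence of untreated wells and 0% = no signal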). The settings on record: H69AR lung tumor cells viability, ATP luminescence, 72 h; at 10 µM; stronger effect = lower value.
A short description of test [6]: MRP1 drug-resistance reversers in H69AR cells – cell-based, doxorubicin co-treatment, pilot screen (AID 601;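 active = viability loss from added drug above about 55%, and viability with drug at most 40%, in both replicates, limit read from the data, passing the limit was not always enough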). The settings on record: CellTiter-Glo, 72 h, at 10 µM; for differential viability (reversal): stronger effect = higher value.
Test [7] in a line: yeast transport mutant growth inhibition pilot in 384-well plates, post-Golgi transport modulator project (AID 636; in the data active = inhibition above about 31%). Conditions: absorbance 615 nm, about 18 h, stronger effect = higher value.
Test [8] can be described thus: growth suppression of yeast trafficking mutant, preliminary HTS, modulators of trafficking downstream of Golgi apparatus project, 1536-format plate, OD 615 nm (AID 637). Conditions: yeast transport mutant growth, absorbance 615 nm, 18 h; stronger effect = higher value.
Setting [9] is: H69AR cells + 2 uM doxorubicin, measured here: viability with 2 uM doxorubicin, stronger effect = lower value.
Where [10] appears, read: H69AR cells, compound alone cytotoxicity.

Each structure is given as a SMILES string. The source made the active and inactive calls. Cut-off read from the data, not from the text of the source, unless noted: active = inhibition above about 30%; inactive = the rest.

Sequence of Receptor tyrosine-protein kinase erbB-2 (Homo sapiens) (P04626 whole entry, looked up): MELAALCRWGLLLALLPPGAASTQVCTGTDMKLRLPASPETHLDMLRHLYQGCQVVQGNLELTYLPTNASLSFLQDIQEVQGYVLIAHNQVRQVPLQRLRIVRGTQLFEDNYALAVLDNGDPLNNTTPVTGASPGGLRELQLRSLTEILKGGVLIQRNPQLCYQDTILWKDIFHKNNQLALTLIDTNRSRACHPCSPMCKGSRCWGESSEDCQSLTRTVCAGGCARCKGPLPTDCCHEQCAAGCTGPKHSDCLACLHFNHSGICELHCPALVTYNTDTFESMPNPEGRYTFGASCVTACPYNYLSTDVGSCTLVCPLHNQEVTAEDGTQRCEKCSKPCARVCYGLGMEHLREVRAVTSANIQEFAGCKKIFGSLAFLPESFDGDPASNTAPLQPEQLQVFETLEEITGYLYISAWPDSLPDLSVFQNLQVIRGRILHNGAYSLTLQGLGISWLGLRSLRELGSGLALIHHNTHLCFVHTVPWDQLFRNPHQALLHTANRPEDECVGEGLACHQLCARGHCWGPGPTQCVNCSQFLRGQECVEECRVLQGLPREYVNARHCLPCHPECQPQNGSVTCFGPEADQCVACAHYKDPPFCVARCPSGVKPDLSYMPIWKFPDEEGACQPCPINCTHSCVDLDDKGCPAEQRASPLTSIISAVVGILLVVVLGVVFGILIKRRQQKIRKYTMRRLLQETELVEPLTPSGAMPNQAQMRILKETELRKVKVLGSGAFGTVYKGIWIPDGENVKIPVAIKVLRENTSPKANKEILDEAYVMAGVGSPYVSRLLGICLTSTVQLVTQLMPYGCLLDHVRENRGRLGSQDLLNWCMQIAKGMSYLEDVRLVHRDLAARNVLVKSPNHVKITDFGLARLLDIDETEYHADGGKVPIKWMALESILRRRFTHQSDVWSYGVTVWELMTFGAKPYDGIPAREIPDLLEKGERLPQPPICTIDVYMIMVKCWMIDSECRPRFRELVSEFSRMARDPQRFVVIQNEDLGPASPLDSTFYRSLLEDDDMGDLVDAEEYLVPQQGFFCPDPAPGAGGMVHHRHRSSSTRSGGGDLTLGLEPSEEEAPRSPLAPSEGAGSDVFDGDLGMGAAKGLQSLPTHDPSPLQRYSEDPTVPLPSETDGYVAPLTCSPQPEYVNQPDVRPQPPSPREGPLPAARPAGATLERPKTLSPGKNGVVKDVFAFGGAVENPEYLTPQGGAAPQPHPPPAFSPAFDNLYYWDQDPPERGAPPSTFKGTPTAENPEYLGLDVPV

Consider `CCOC(=O)CNC(=O)Nc1nnc(-c2ccc(OCC)cc2)o1`, for which the viability – broadly, a read-out of living cells in per cent, often relative to untreated cells – in test [1] is 99%; in test [3], 99% (inactive); in test [4] it was 105% (inactive); in test [5], 98.3% (inactive); in test [6] (setting [9]), 90.3%; in test [6] (setting [10]), 98.3%. The Her2 level in test [2] is 92% (inactive). For the same compound, the differential viability (reversal) in test [6] (H69AR cells + 2 uM doxorubicin) is 8% (inactive). Besides, the inhibition (usually the drop in the measured response relative to a control, in per cent) in test [7] was -1.08% (inactive); in test [8], -3.02% (inactive).
As for `CCOc1ccc2[nH]c(=O)c(C(c3nnnn3Cc3ccco3)N3CCC(C)CC3)cc2c1` (stereo not given), the viability was 80.5% in test [1]; 80.5% (inactive) in test [3]; 82.3% (inactive) in test [4]; 85.7% (inactive) in test [5]; 87.7% in test [6] (setting [9]); 85.7% in test [6] (setting [10]). Also, in test [2], the Her2 level is 81.5% (inactive). The differential viability (reversal) in test [6] (H69AR cells + 2 uM doxorubicin) is -1.93% (inactive). Further, the inhibition in test [7] is -5.34% (inactive); in test [8], 3.02% (inactive).
`O=C(Cn1nnc(-c2ccccc2)n1)Nc1ccccc1N1CCOCC1`: the viability in test [1] was 99.5%; in test [3] it was 99.5% (inactive); in test [4], 110% (inactive); in test [5] it was 93.3% (inactive); in test [6] (setting [9]), 92.5%; in test [6] (setting [10]), 93.3%. Besides, in test [2], the Her2 level is 98% (inactive). Also, the differential viability (reversal) in test [6] (H69AR cells + 2 uM doxorubicin) is 0.8% (inactive). Also, the values for the inhibition in test [7] and in test [8] were -7.2% (inactive) and 0.66% (inactive), respectively.
For `CCOC(=O)c1sc(NC(=O)C2CC=CCC2C(=O)O)nc1C` (stereo not given), the viability was 105% in test [1]; 105% (inactive) in test [3]; 100% (inactive) in test [4]; 98.1% (inactive) in test [5]; 97.1% in test [6] (setting [9]); 98.1% in test [6] (setting [10]). Moreover, the Her2 level in test [2] was 92.5% (inactive). The differential viability (reversal) in test [6] (H69AR cells + 2 uM doxorubicin) is 1.07% (inactive). For the same compound, the inhibition in test [7] is -1.04% (inactive); in test [8], -1.64% (inactive).
Regarding `O=C(Nc1ncc(Br)s1)C1CCCN1S(=O)(=O)c1cccc2cccnc12` (stereo not given), the viability in test [1] is 93%; in test [3] it was 93% (inactive); in test [4] it was 87.4% (inactive); in test [5], 29.8% (active); in test [6] (setting [9]) it was 40.6%; in test [6] (setting [10]) it was 29.8%. The Her2 level in test [2] was 81.5% (inactive). The differential viability (reversal) in test [6] (H69AR cells + 2 uM doxorubicin) is -10.8% (inactive). Further, the inhibition in test [7] is -0.38% (inactive); in test [8] it was -1.5% (inactive).
Regarding `Cc1ccccc1-c1nc(Cc2ccccc2)no1`, the viability is 77.5% in test [1]; 77.5% (inactive) in test [3]; 104% (inactive) in test [4]; 102% (inactive) in test [5]; 82.5% in test [6] (setting [9]); 102% in test [6] (setting [10]). Further, in test [2], the Her2 level is 97.5% (inactive). Besides, the differential viability (reversal) in test [6] (H69AR cells + 2 uM doxorubicin) is 19.1% (inactive). In addition, the inhibition in test [7] was -0.51% (inactive); in test [8] it was -3.33% (inactive).
In the case of `COc1cccc(-c2cc(C(=O)N3CCc4ccccc4C3)no2)c1`, the viability in test [1] is 99.5%; in test [3], 99.5% (inactive); in test [4], 67.7% (inactive); in test [5] it was 96.8% (inactive); in test [6] (setting [9]), 103%; in test [6] (setting [10]), 96.8%. Further, in test [2], the Her2 level was 104% (inactive). The differential viability (reversal) in test [6] (H69AR cells + 2 uM doxorubicin) is -5.97% (inactive). Further, the inhibition was -8.51% (inactive) in test [7] and -4.59% (inactive) in test [8].
On to `O=C(NCCCNC(=O)c1ccccn1)c1ccccn1`, for which the viability in test [1] is 106%; in test [3], 106% (inactive); in test [4], 79.6% (inactive); in test [5], 91.5% (inactive); in test [6] (setting [9]) it was 92.1%; in test [6] (setting [10]) it was 91.5%. Further, the Her2 level in test [2] was 75% (inactive). Besides, in test [6] (H69AR cells + 2 uM doxorubicin), the differential viability (reversal) was -0.68% (inactive). Also, the figures for the inhibition in test [7] and in test [8] were -5.89% (inactive) and -3.49% (inactive), respectively.
`Cc1ccc(CN2C(=O)CCC2C(=O)NCC2CCCO2)cc1` (stereo not given): the viability in test [1] was 90%; in test [3], 90% (inactive); in test [4], 82.8% (inactive); in test [5] it was 103% (inactive); in test [6] (setting [9]), 97.3%; in test [6] (setting [10]), 103%. For the same compound, the Her2 level in test [2] was 81% (inactive). Further, the differential viability (reversal) in test [6] (H69AR cells + 2 uM doxorubicin) was 5.64% (inactive). The inhibition in test [7] is -1.45% (inactive); in test [8], 3.55% (inactive).
Turning to `CN(C#N)c1nc(N2CCOCC2)nc(N2CCOCC2)n1`, the viability is 111% in test [1]; 111% (inactive) in test [3]; 81.7% (inactive) in test [4]; 92.8% (inactive) in test [5]; 89.5% in test [6] (setting [9]); 92.8% in test [6] (setting [10]). In addition, the Her2 level in test [2] was 120% (inactive). Further, in test [6] (H69AR cells + 2 uM doxorubicin), the differential viability (reversal) is 3.22% (inactive). Moreover, the inhibition in test [7] was -1.22% (inactive); in test [8], 6.35% (inactive).
Take `CCOc1ccc2nc(SCC#N)c(C#N)cc2c1`: the viability in test [1] is 93%; in test [3], 93% (inactive); in test [4], 104% (inactive); in test [5] it was 100% (inactive); in test [6] (setting [9]) it was 84%; in test [6] (setting [10]), 100%. The Her2 level in test [2] was 106% (inactive). In addition, the differential viability (reversal) in test [6] (H69AR cells + 2 uM doxorubicin) is 16.1% (inactive). The values for the inhibition in test [7] and in test [8] were -3.2% (inactive) and -0.32% (inactive), respectively.
`CCOC(=O)N1CCN(C(=O)C2CC(=O)N(Cc3ccc(OC)cc3)C2)CC1` (stereo not given): the viability in test [1] is 96.5%; in test [3], 96.5% (inactive); in test [4] it was 112% (inactive); in test [5], 93.3% (inactive); in test [6] (setting [9]), 96.8%; in test [6] (setting [10]), 93.3%. The Her2 level in test [2] was 91% (inactive). Also, in test [6] (H69AR cells + 2 uM doxorubicin), the differential viability (reversal) was -3.47% (inactive). Further, the inhibition in test [7] was -4.34% (inactive); in test [8], -1.45% (inactive).
For the compound `CCC(C)(C)n1nnnc1C(c1cc2cc(OC)ccc2[nH]c1=O)N1CCc2ccccc21` (stereo not given), the viability was 97% in test [1]; 97% (inactive) in test [3]; 67% (inactive) in test [4]; 68% (inactive) in test [5]; 68.1% in test [6] (setting [9]); 68% in test [6] (setting [10]). In addition, in test [2], the Her2 level was 78% (inactive). The differential viability (reversal) in test [6] (H69AR cells + 2 uM doxorubicin) was -0.155% (inactive). For the same compound, the inhibition in test [7] was -3.6% (inactive); in test [8], -4.59% (inactive).
For `COC(=O)c1[nH]c2cc(OC)ccc2c1NC(=O)CN1CCOCC1`, the viability in test [1] was 116%; in test [3], 116% (inactive); in test [4] it was 95% (inactive); in test [5], 94.3% (inactive); in test [6] (setting [9]), 91.3%; in test [6] (setting [10]), 94.3%. In addition, the Her2 level in test [2] is 90.5% (inactive). The differential viability (reversal) in test [6] (H69AR cells + 2 uM doxorubicin) was 3.07% (inactive). The results for the inhibition in test [7] and in test [8] were 0% (inactive) and -4.19% (inactive), respectively.
On to `O=C1CN(C(=O)CN2CCCC2)C(c2ccccc2)c2cc(Br)ccc2N1` (stereo not given), for which the viability in test [1] was 94%; in test [3] it was 94% (inactive); in test [4], 75.8% (inactive); in test [5], 102% (inactive); in test [6] (setting [9]) it was 97.2%; in test [6] (setting [10]), 102%. Moreover, the Her2 level in test [2] is 91% (inactive). In test [6] (H69AR cells + 2 uM doxorubicin), the differential viability (reversal) is 4.63% (inactive). Also, the inhibition is -4.67% (inactive) in test [7] and 1.61% (inactive) in test [8].
As for `COc1ccc(-c2noc(-c3ccccc3C(=O)NCc3ccco3)n2)cc1`, the viability in test [1] was 93%; in test [3], 93% (inactive); in test [4], 107% (inactive); in test [5], 82.8% (inactive); in test [6] (setting [9]) it was 94.9%; in test [6] (setting [10]) it was 82.8%. Further, the Her2 level in test [2] is 104% (inactive). Also, the differential viability (reversal) in test [6] (H69AR cells + 2 uM doxorubicin) is -12.1% (inactive). For the same compound, the inhibition is -3.12% (inactive) in test [7] and -5.24% (inactive) in test [8].
